In paper PMC8828683 (Stem Cell Reports, 2022):

Experiments:
WA01/H1 ESC [1] = assay: Cellular ATP level; assay type: cell-based, human; conditions: read-out: IC50 ATP
Method in brief: (§1)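 Cellular ATP was measured with a CellTiter-Glo luminescence viability assay after exposure to a concentration range of test compound. IC50 is the average of three independent assays. Mean IC50s across differentiated or human pluripotent lines, and their ratio, are derived from the per-line values.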

WA09/H9 ESC [2] = assay: Cellular ATP level; assay type: cell-based, human; conditions: read-out: IC50 ATP
Method in brief: as §1

SCUi24 iPSC [3] = assay: Cellular ATP level; assay type: cell-based, human; conditions: read-out: IC50 ATP
Method in brief: as §1

TERA-2 ECC [4] = assay: Cellular ATP level; assay type: cell-based, human; conditions: read-out: IC50 ATP
Method in brief: as §1

NTERA-2 ECC [5] = assay: Cellular ATP level; assay type: cell-based, human; conditions: read-out: IC50 ATP
Method in brief: as §1

[6] = tested on: HFF-1 normal skin fibroblast; assay: Cellular ATP level; assay type: cell-based, human; conditions: read-out: IC50 ATP
Method in brief: as §1

[7] = tested on: H108 normal skin fibroblast; assay: Cellular ATP level; assay type: cell-based, human; conditions: read-out: IC50 ATP
Method in brief: as §1

[8] = tested on: HBEC normal lung epithelial; assay: Cellular ATP level; assay type: cell-based, human; conditions: read-out: IC50 ATP
Method in brief: as §1

[9] = tested on: VeroE6 normal kidney epithelial; assay: Cellular ATP level; assay type: cell-based, monkey; conditions: read-out: IC50 ATP
Method in brief: as §1

WA01/H1 ESC [10] = assay: Live cells / PCD by FACS of nonpermeabilized cells stained with annexin-V and PI; assay type: cell-based, human; conditions: read-out: IC50 Live Cells
Method in brief: (§2)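 Cells were seeded so that vehicle wells stayed subconfluent, then treated with a range of test compound concentrations for 4 days. Without permeabilization, they were stained with annexin-V-FITC and propidium iodide and analysed by flow cytometry. Double-negative cells (Q3) were scored as live and Q1+Q2 as programmed death. Vehicle was set to 100% viable and 0% dead. Results are the mean of three independent assays with SEM; group averages and ratios are derived from the IC50s.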

WA09/H9 ESC [11] = assay: as above; assay type: cell-based, human; conditions: read-out: IC50 Live Cells
Method in brief: as §2

SCUi24 iPSC [12] = assay: as above; assay type: cell-based, human; conditions: read-out: IC50 Live Cells
Method in brief: as §2

TERA-2 ECC [13] = assay: as above; assay type: cell-based, human; conditions: read-out: IC50 Live Cells, 4 days
Method in brief: as §2

NTERA-2 ECC [14] = assay: as above; assay type: cell-based, human; conditions: read-out: IC50 Live Cells; NTERA-2 ECC, 4 days
Method in brief: as §2

GCT27D.C1 ECC [15] = assay: as above; assay type: cell-based, human; conditions: read-out: IC50 Live Cells, 4 days
Method in brief: as §2

[16] = tested on: HFF-1 normal skin fibroblast; assay: as above; assay type: cell-based, human; conditions: read-out: IC50 Live Cells; HFF-1
Method in brief: as §2

[17] = tested on: H108 normal skin fibroblast; assay: as above; assay type: cell-based, human; conditions: read-out: IC50 Live Cells; H108, 4 days
Method in brief: as §2

[18] = tested on: HBEC normal lung epithelial; assay: as above; assay type: cell-based, human; conditions: read-out: IC50 Live Cells
Method in brief: as §2

[19] = tested on: VeroE6 normal kidney epithelial; assay: as above; assay type: cell-based, monkey; conditions: read-out: IC50 Live Cells (PCD)
Method in brief: as §2

[20] = tested on: H1-diff (spontaneously differentiated H1 ESCs); assay: as above; assay type: cell-based, human; conditions: read-out: IC50 Live Cells, 4 days
Method in brief: as §2

[21] = tested on: Mouse Gmnn(fl/fl);ER-Cre/+ ESCs; assay: Cellular DNA content by FACS of permeabilized cells stained with PI; assay type: cell-based
Method in brief: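 Mouse Gmnn(fl/fl);ER-Cre/+ embryonic stem cells were grown with 3 μM test compound (from a 20 mM DMSO stock) or DMSO vehicle for the indicated times. Attached and unattached cells were pooled, permeabilized and stained with propidium iodide. DNA content was measured by flow cytometry, scoring the fraction of cells with <2N DNA.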

WA01/H1 ESC [22] = assay: Cells with <2N DNA by FACS of permeabilized cells stained with PI; assay type: cell-based, human; conditions: read-out: IC50 DNA (50% of cells with <2N DNA)
Method in brief: (§3)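 Cells were exposed to a range of test compound concentrations alongside vehicle (DMSO) controls. They were then permeabilized, stained with propidium iodide, and DNA content was read by flow cytometry. IC50 is the concentration at which 50% of cells hold <2N DNA, from 3 independent repetitions with SEM. Line averages and differentiated/pluripotent ratios are derived from these IC50s. NTERA-2 was also run as a time course at 5 μM, normalized to vehicle at each time point.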

WA09/H9 ESC [23] = assay: as above; assay type: cell-based, human
Method in brief: as §3

SCUi24 iPSC [24] = assay: as above; assay type: cell-based, human; conditions: read-out: IC50 DNA (50% of cells with <2N DNA)
Method in brief: as §3

TERA-2 ECC [25] = assay: as above; assay type: cell-based, human; conditions: read-out: IC50 DNA (50% of cells with <2N DNA)
Method in brief: as §3

NTERA-2 ECC [26] = assay: as above; assay type: cell-based, human
Method in brief: as §3

GCT27D.C1 ECC [27] = assay: as above; assay type: cell-based, human
Method in brief: as §3

[28] = tested on: HFF-1 normal skin fibroblast; assay: as above; assay type: cell-based, human; conditions: read-out: IC50 DNA (50% of cells with <2N DNA); HFF-1
Method in brief: as §3

[29] = tested on: H108 normal skin fibroblast; assay: as above; assay type: cell-based, human; conditions: read-out: IC50 DNA (50% of cells with <2N DNA)
Method in brief: as §3

[30] = tested on: HBEC normal lung epithelial; assay: as above; assay type: cell-based, human; conditions: read-out: IC50 DNA (50% of cells with <2N DNA)
Method in brief: as §3

[31] = tested on: VeroE6 normal kidney epithelial; assay: as above; assay type: cell-based, monkey; conditions: read-out: IC50 DNA (50% of cells with <2N DNA)
Method in brief: as §3

[32] = ratio differentiated/pluripotent

Q: Which results are given for `C(=N\Nc1nc(Nc2ccccc2)nc(N2CCOCC2)n1)/c1c[nH]c2ccccc12` [WX8]?
A: IC50 (WA01/H1 ESC [1]): 1.6 µM; IC50 (WA09/H9 ESC [2]): 0.26 µM; IC50 (SCUi24 iPSC [3]): 0.4 µM; IC50 (TERA-2 ECC [4]): 3 µM; IC50 (NTERA-2 ECC [5]): 0.48 µM; IC50 [6]: 28 µM; IC50 [7]: 15 µM; IC50 [8]: 6 µM; IC50 [9]: 14 µM; IC50 (WA01/H1 ESC [10]): 1.9 µM; IC50 (WA09/H9 ESC [11]): 2.5 µM; IC50 (SCUi24 iPSC [12]): 2.5 µM; IC50 (TERA-2 ECC [13]): 5 µM; IC50 (NTERA-2 ECC [14]): 1.3 µM; IC50 (GCT27D.C1 ECC [15]): 0.28 µM; IC50 [16]: 75 µM; IC50 [17]: 50 µM; IC50 [18]: 140 µM; IC50 [19]: 60 µM; IC50 [20]: > 10 µM; Cells with <2N DNA ([21]; 3 μM WX8, 72 hr): > 90%; Cells with <2N DNA ([21]; 3 μM WX8, within 32 h): 50%; IC50 (WA01/H1 ESC [22]): 2 µM; Range of sensitivity to WX8-induced cell death (DNA loss), HBEC/H9 (WA09/H9 ESC [23]; [32]): 5 fold; IC50 (WA09/H9 ESC [23]; read-out: IC50 DNA (50% of cells with <2N DNA), WA09/H9 ESC): 5 µM; IC50 (SCUi24 iPSC [24]): 1 µM; IC50 (TERA-2 ECC [25]): 5 µM; Cells with <2N DNA (NTERA-2 ECC [26]; NTERA-2, 5 μM WX8, 96h (4 days)): > 80%; IC50 (NTERA-2 ECC [26]; read-out: IC50 DNA (50% of cells with <2N DNA), NTERA-2 ECC): 3.5 µM; Range of sensitivity to WX8-induced cell death (DNA loss), H108/GCT27DC1 (GCT27D.C1 ECC [27]; [32]): 700 fold; IC50 (GCT27D.C1 ECC [27]; read-out: IC50 DNA (50% of cells with <2N DNA), GCT27D.C1 ECC): 0.2 µM; IC50 [28]: 50 µM; IC50 [29]: 140 µM; IC50 [30]: 20 µM; IC50 [31]: 60 µM
